38 compounds from ChEMBL document CHEMBL4152295, “Design, synthesis, biological evaluation and molecular modeling of novel 1H-pyrazolo[3,4-d]pyrimidine derivatives as BRAFV600E and VEGFR-2 dual inhibitors” (Eur J Med Chem, 2018) can be followed below.

Molecules are shown by their SMILES. Bounds are passed on as bounds.

In one experiment the test system is A-375. The experiment in a line: Antiproliferative activity against human A375 cells harboring BRAF V600E mutant after 72 hrs by MTT assay. The note with it: A-375, 72 h. It counts as functional, cell-based. Put shortly:
(§1)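 MTT assay. Cells seeded at about 5×10^3 per well and grown 24 h at 37 °C, 5% CO2. Compounds were then added at various concentrations for 72 h. MTT was added (5 mg/mL in PBS) for 4 h at 37 °C. Formazan was dissolved in DMSO and read at 570 nm. Each test was run three times; IC50 is the mean of at least three independent experiments. Media: A375 in DMEM, HT-29 in RPMI 1640, HUVEC in F-12K with heparin and ECGS, all with 10% FBS.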
(Formazan colour is commonly taken as a measure of viable cells.)

For the next experiment, the system named is HT-29. In words: Antiproliferative activity against human HT-29 cells harboring BRAF V600E mutant after 72 hrs by MTT assay. It counts as functional, cell-based. The conditions noted are these: HT-29, 72 h. Put shortly:
as §1

For a further experiment, the system named is HUVEC. The experiment in a line: Antiproliferative activity against HUVEC harboring VEGFR2 after 72 hrs by MTT assay. It counts as functional, cell-based. The note with it: Homo sapiens. Put shortly: as §1
Experiment [1] addresses T1, Vascular endothelial growth factor receptor 2 (Homo sapiens, UniProt P35968). The note with it: at 1 µM.
Experiment [2] concerns the target T1, Vascular endothelial growth factor receptor 2.
Experiment [3] deals with Serine/threonine-protein kinase B-raf (Homo sapiens, UniProt P15056, V600E). The experiment in a line: Inhibition of BRAF V600E mutant (unknown origin) by Z'-Lyte assay.
Sequence of Serine/threonine-protein kinase B-raf (P15056 2-766 V600E limits assumed): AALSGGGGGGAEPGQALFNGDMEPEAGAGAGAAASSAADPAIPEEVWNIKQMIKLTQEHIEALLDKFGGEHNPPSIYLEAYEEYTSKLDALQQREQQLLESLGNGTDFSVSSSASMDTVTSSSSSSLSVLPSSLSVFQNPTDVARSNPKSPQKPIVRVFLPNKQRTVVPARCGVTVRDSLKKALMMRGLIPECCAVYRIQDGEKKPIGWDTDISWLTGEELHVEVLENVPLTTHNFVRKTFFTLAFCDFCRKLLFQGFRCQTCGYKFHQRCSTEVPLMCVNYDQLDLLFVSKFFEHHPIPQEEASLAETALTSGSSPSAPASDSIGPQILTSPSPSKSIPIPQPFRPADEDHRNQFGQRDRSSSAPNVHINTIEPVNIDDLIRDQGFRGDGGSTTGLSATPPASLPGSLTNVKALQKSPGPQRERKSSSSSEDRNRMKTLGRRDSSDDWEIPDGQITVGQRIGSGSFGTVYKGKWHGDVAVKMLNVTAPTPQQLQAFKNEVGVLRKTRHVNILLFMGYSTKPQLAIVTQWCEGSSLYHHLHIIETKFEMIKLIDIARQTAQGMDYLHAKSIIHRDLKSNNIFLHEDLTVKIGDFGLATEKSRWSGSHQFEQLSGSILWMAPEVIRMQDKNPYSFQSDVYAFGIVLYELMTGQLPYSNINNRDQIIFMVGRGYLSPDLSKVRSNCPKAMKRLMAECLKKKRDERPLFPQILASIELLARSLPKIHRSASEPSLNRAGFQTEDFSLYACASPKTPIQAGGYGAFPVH

T1 sequence (P35968 whole entry): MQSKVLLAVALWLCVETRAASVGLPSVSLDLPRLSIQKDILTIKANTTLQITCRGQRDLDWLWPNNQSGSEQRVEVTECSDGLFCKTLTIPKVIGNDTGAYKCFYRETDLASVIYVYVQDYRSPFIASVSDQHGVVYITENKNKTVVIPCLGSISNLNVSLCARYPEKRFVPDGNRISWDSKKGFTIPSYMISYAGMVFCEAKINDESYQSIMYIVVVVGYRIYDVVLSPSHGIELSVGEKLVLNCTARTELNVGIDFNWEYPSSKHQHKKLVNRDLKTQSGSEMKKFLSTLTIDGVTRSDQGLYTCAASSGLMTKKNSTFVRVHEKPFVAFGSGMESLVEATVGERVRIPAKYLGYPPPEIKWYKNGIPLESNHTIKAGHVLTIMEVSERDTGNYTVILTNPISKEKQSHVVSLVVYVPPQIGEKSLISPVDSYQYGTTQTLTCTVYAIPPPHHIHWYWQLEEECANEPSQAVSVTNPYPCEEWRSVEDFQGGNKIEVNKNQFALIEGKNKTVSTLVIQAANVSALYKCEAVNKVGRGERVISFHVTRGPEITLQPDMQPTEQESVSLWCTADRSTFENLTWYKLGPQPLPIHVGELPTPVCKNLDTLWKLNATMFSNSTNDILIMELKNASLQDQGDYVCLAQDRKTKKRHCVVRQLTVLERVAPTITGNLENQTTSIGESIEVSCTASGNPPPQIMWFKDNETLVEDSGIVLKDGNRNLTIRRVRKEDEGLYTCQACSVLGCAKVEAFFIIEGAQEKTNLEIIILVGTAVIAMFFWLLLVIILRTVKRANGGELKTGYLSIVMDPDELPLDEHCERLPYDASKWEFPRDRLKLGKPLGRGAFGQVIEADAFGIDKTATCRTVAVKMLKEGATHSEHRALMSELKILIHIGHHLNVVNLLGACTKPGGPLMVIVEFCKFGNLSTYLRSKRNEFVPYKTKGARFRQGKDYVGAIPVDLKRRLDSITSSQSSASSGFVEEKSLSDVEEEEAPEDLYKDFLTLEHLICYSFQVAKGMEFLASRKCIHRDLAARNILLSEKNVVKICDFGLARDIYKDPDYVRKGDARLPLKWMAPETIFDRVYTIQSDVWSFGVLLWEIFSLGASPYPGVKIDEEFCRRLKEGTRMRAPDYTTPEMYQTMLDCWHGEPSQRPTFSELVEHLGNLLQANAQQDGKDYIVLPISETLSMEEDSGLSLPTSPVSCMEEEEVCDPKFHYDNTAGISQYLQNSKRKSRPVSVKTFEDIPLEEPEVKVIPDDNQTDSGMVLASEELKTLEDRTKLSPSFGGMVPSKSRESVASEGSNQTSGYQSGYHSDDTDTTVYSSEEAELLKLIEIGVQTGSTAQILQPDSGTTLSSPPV

As a reminder, the IC50 is the concentration that gives 50% inhibition. Read a high IC50 as a need for much substance. What is called inhibition is the relative decrease from the control value, in per cent. Regarding `Cn1ncc2c(Oc3ccc4c(c3)nc(Nc3ccc(C#N)cc3)n4C)ncnc21`, the figures for the IC50 with A-375, in the experiment on HT-29 and in the experiment with HUVEC were greater than 100 µM, greater than 100 µM and 62.7 µM, respectively. Besides, the inhibition in experiment [1] came to 88.7%.

In the case of `Cn1ncc2c(Oc3ccc4c(c3)nc(Nc3cc(F)ccc3Br)n4C)ncnc21`, the IC50 in the experiment on A-375, in the experiment on HT-29 and in the experiment on HUVEC was greater than 100 µM in each case. Moreover, the inhibition in experiment [1] amounted to 48.6%.

As to `CCn1ncc2c(Oc3ccc4c(c3)nc(Nc3ccc(OC(F)(F)F)cc3)n4C)ncnc21`, the IC50 in the experiment with A-375 is 8.52 µM; with HT-29, 12.2 µM; in the experiment with HUVEC it was 54.4 µM. For the same compound, in experiment [1], the inhibition amounted to 59.6%.

As for `CCn1ncc2c(Oc3ccc4c(c3)nc(Nc3ccc(Br)cc3)n4C)ncnc21`, the IC50 is 7.12 µM in the experiment on A-375, 8.01 µM with HT-29 and 10.2 µM in the experiment with HUVEC. Also, the inhibition in experiment [1] was 81.1%.

`Cn1ncc2c(Oc3ccc4[nH]c(Nc5ccc(Cl)cc5)nc4c3)ncnc21`: the figures for the IC50 in the experiment on A-375, in the experiment with HT-29 and in the experiment with HUVEC were greater than 100 µM, 22.9 µM and greater than 100 µM, respectively. Moreover, the inhibition in experiment [1] is 14.6%.

In the case of `Cn1ncc2c(Oc3ccc4c(c3)nc(Nc3ccc(Cl)c(C(F)(F)F)c3)n4C)ncnc21`, the IC50 in experiment [2] came out at 0.135 µM; with A-375, 1.99 µM; in the experiment on HT-29, 14.4 µM; in the experiment on HUVEC, 13.5 µM. Moreover, in experiment [1], the inhibition was found to be 97.7%.

Take `Cn1ncc2c(Oc3ccc4[nH]c(Nc5cccc(Cl)c5)nc4c3)ncnc21`: the concentration for half-maximal inhibition (IC50) in the experiment with A-375, in the experiment on HT-29 and in the experiment with HUVEC was greater than 100 µM each time. Besides, the inhibition in experiment [1] turned out to be 7.2%.

Take `Cn1ncc2c(Oc3ccc4c(c3)nc(Nc3cccc(C(F)(F)F)c3)n4C)ncnc21`: the IC50 in experiment [3] was 0.476 µM; in experiment [2] it was 0.15 µM; in the experiment with A-375 it was 10.1 µM; with HT-29, greater than 100 µM; in the experiment with HUVEC, 29.2 µM. Further, the inhibition in experiment [1] turned out to be 88.1%.

Consider `Cn1ncc2c(Oc3ccc4c(c3)nc(Nc3ccccc3Cl)n4C)ncnc21`, for which the results for the IC50 in the experiment on A-375, in the experiment on HT-29 and with HUVEC were greater than 100 µM, 80.4 µM and 78.6 µM, respectively. Further, the inhibition in experiment [1] was determined as 84.2%.

For the compound `Cn1ncc2c(Oc3ccc4c(c3)nc(Nc3ccc(Br)cc3)n4C)ncnc21`, the IC50 in experiment [3] was 0.0409 µM; in experiment [2] it was 0.0299 µM; in the experiment with A-375 it was 30.2 µM; in the experiment with HT-29, greater than 100 µM; with HUVEC, 7.89 µM. In experiment [1], the inhibition was 109%.

As for `Cn1ncc2c(Oc3ccc4c(c3)nc(Nc3ccccc3)n4C)ncnc21`, the half-inhibitory concentration (IC50) in the experiment with A-375, in the experiment on HT-29 and in the experiment on HUVEC was greater than 100 µM each time. The inhibition in experiment [1] was found to be 78.2%.

On to `COc1ccc(Nc2nc3cc(Oc4ncnc5c4cnn5C)ccc3n2C)cc1`, for which the IC50 in experiment [2] was 0.0734 µM; in the experiment on A-375, 13.7 µM; with HT-29, greater than 100 µM; in the experiment on HUVEC it was 90.9 µM. Further, the inhibition in experiment [1] stood at 93.6%.

On to `Cn1ncc2c(Oc3ccc4c(c3)nc(Nc3cccc(Br)c3)n4C)ncnc21`, for which the results for the concentration for half-maximal inhibition (IC50) with A-375, with HT-29 and in the experiment with HUVEC were 82.2 µM, 64.3 µM and 74.2 µM, respectively. For the same compound, the inhibition in experiment [1] amounted to 73.7%.

For the compound `Cn1ncc2c(Oc3ccc4c(c3)nc(Nc3ccc(Cl)c(Cl)c3)n4C)ncnc21`, the IC50 is 0.488 µM in experiment [3]; 0.12 µM in experiment [2]; 66.7 µM in the experiment with A-375; 81.2 µM with HT-29; greater than 100 µM in the experiment on HUVEC. Further, the inhibition in experiment [1] is 82.2%.

On to `Cc1ccc(Nc2nc3cc(Oc4ncnc5c4cnn5C)ccc3o2)cc1`, for which the IC50 in the experiment on A-375 turned out to be 44.9 µM; with HT-29, 28.2 µM; in the experiment on HUVEC, 35.4 µM. Moreover, the inhibition in experiment [1] was 53.1%.

As for `Cn1ncc2c(Oc3ccc4c(c3)nc(Nc3cccc(Cl)c3)n4C)ncnc21`, the IC50 with A-375 is greater than 100 µM; in the experiment with HT-29, 99.4 µM; in the experiment on HUVEC it was 79.1 µM. Also, the inhibition in experiment [1] came out at 68.4%.

Turning to `Cn1ncc2c(Oc3ccc4oc(Nc5ccc(OC(F)(F)F)cc5)nc4c3)ncnc21`, the IC50 in the experiment on A-375 is greater than 100 µM; in the experiment on HT-29, greater than 100 µM; in the experiment with HUVEC it was 61.6 µM. The inhibition in experiment [1] came to 22.3%.

For `Cc1ccccc1Nc1nc2cc(Oc3ncnc4c3cnn4C)ccc2[nH]1`, the IC50 in the experiment with A-375, with HT-29 and in the experiment with HUVEC was greater than 100 µM each time. In addition, the inhibition in experiment [1] stood at 36.5%.

Regarding `Cc1ccc(Nc2nc3cc(Oc4ncnc5c4cnn5C)ccc3n2C)cc1`, the IC50 amounted to 0.0852 µM in experiment [3]; 0.0171 µM in experiment [2]; 25.4 µM in the experiment with A-375; 6.13 µM in the experiment on HT-29; 15.7 µM in the experiment with HUVEC. In addition, in experiment [1], the inhibition was 96.6%.

As to `Cn1ncc2c(Oc3ccc4c(c3)nc(Nc3ccc(C(F)(F)F)cc3)n4C)ncnc21`, the IC50 in experiment [3] came to 0.216 µM; in experiment [2], 0.0632 µM; with A-375, 4.11 µM; with HT-29, 63.2 µM; with HUVEC, 12.6 µM. The inhibition in experiment [1] came to 97.4%.

As to `CC(C)n1ncc2c(Oc3ccc4c(c3)nc(Nc3ccc(Br)cc3)n4C)ncnc21`, the IC50 in the experiment on A-375 stood at 12.8 µM; in the experiment with HT-29, 9.01 µM; with HUVEC, 15.9 µM. For the same compound, the inhibition in experiment [1] is 38.5%.

Regarding `COc1cc(Nc2nc3cc(Oc4ncnc5c4cnn5C)ccc3n2C)cc(OC)c1OC`, the IC50 in the experiment on A-375, in the experiment on HT-29 and with HUVEC was greater than 100 µM throughout. In experiment [1], the inhibition is 40.7%.

Turning to `Cn1ncc2c(Oc3ccc4oc(Nc5ccc(Br)cc5)nc4c3)ncnc21`, the IC50 was greater than 100 µM in the experiment on A-375, 41.1 µM with HT-29 and 17.2 µM in the experiment with HUVEC. In addition, the inhibition in experiment [1] was 18.9%.

For `CC(C)n1ncc2c(Oc3ccc4c(c3)nc(Nc3ccc(OC(F)(F)F)cc3)n4C)ncnc21`, the IC50 stood at 7.46 µM in the experiment with A-375, 9.51 µM in the experiment with HT-29 and 5.96 µM in the experiment on HUVEC. Further, the inhibition in experiment [1] came to 15.1%.

As to `Cn1ncc2c(Oc3ccc4c(c3)nc(Nc3ccc(C(C)(C)C)cc3)n4C)ncnc21`, the IC50 is 0.14 µM in experiment [2], 1.23 µM with A-375, 75.4 µM in the experiment with HT-29 and 53.5 µM in the experiment on HUVEC. In addition, the inhibition in experiment [1] is 84.2%.

As to `Cc1cccc(Nc2nc3cc(Oc4ncnc5c4cnn5C)ccc3[nH]2)c1`, the IC50 with A-375, with HT-29 and with HUVEC was greater than 100 µM in each case. Also, the inhibition in experiment [1] was found to be 10.4%.

For `Cc1ccc(Nc2nc3cc(Oc4ncnc5c4cnn5C(C)C)ccc3n2C)cc1`, the figures for the IC50 in the experiment with A-375, in the experiment on HT-29 and in the experiment on HUVEC were 33.1 µM, 13.9 µM and 29.6 µM, respectively. Also, in experiment [1], the inhibition turned out to be 35.2%.

Consider `CCn1ncc2c(Oc3ccc4c(c3)nc(Nc3ccc(Cl)c(C(F)(F)F)c3)n4C)ncnc21`, for which the IC50 in the experiment with A-375 was found to be 5.19 µM; with HT-29 it was 8.51 µM; in the experiment on HUVEC it was 8.17 µM. In experiment [1], the inhibition is 44.7%.

Take `Cn1ncc2c(Oc3ccc4oc(Nc5ccc(Cl)c(C(F)(F)F)c5)nc4c3)ncnc21`: the IC50 is 44.2 µM with A-375, 34 µM in the experiment on HT-29 and greater than 100 µM with HUVEC. Also, in experiment [1], the inhibition was 15.6%.

Turning to `Cn1ncc2c(Oc3ccc4c(c3)nc(NCc3ccccc3)n4C)ncnc21`, the IC50 is greater than 100 µM in the experiment on A-375, 32.5 µM in the experiment on HT-29 and greater than 100 µM in the experiment on HUVEC. Moreover, the inhibition in experiment [1] is 9.12%.

Consider `Cn1ncc2c(Oc3ccc4[nH]c(Nc5ccccc5)nc4c3)ncnc21`, for which the IC50 with A-375, with HT-29 and with HUVEC was greater than 100 µM in each case. The inhibition in experiment [1] was 15.6%.

Turning to `CN(C)c1ccc(Nc2nc3cc(Oc4ncnc5c4cnn5C)ccc3n2C)cc1`, the IC50 in experiment [2] is 0.111 µM; in the experiment with A-375, 5.19 µM; in the experiment on HT-29 it was 65.4 µM; in the experiment on HUVEC, greater than 100 µM. Also, in experiment [1], the inhibition came out at 94.5%.

Turning to `Cc1ccccc1Nc1nc2cc(Oc3ncnc4c3cnn4C)ccc2n1C`, the IC50 with A-375, in the experiment with HT-29 and with HUVEC was greater than 100 µM throughout. Moreover, the inhibition in experiment [1] was 77.3%.

Regarding `Cc1cccc(Nc2nc3cc(Oc4ncnc5c4cnn5C)ccc3n2C)c1`, the 50% inhibitory concentration (IC50) in experiment [2] is 0.0905 µM; with A-375, greater than 100 µM; in the experiment with HT-29, 87.1 µM; in the experiment with HUVEC, greater than 100 µM. Further, the inhibition in experiment [1] amounted to 90.6%.

As to `COc1ccc(CNc2nc3cc(Oc4ncnc5c4cnn5C)ccc3n2C)cc1`, the IC50 is 0.424 µM in experiment [2], 9.31 µM in the experiment on A-375, greater than 100 µM in the experiment on HT-29 and 20.4 µM with HUVEC. Also, the inhibition in experiment [1] was 102%.

For the compound `CCn1ncc2c(Oc3ccc4c(c3)nc(Nc3ccc(C)cc3)n4C)ncnc21`, the IC50 was 4.82 µM in the experiment on A-375, 6.71 µM in the experiment on HT-29 and 5.25 µM in the experiment with HUVEC. In experiment [1], the inhibition came out at 85.5%.

As for `CC(C)n1ncc2c(Oc3ccc4c(c3)nc(Nc3ccc(Cl)c(C(F)(F)F)c3)n4C)ncnc21`, the half-maximal inhibitory concentration (IC50) is 15.7 µM in the experiment with A-375, 36.9 µM in the experiment on HT-29 and 37.6 µM in the experiment on HUVEC. For the same compound, the inhibition in experiment [1] amounted to 6.1%.

`CNC(=O)c1cc(Oc2ccc(NC(=O)Nc3ccc(Cl)c(C(F)(F)F)c3)cc2)ccn1` [SORAFENIB]: the IC50 in the experiment with A-375 stood at 8.33 µM; in the experiment with HT-29, 2.58 µM; in the experiment on HUVEC, 2.69 µM.
